Yeast growth inh: chemicals that inhibit yeast BB579 growth in restrictive medium (lifespan-shortening candidates); S. cerevisiae BB579 growth, OD615, 48 h; inhibition, % at 10 µM; actives 0.51% (n = 140,000);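 active = inhibition above a set limit, 3 SD over the mean compound inhibition, cut at about 44% in these data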
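Test system: Saccharomyces cerevisiae DeaD strain BB579, replicative lifespan model yeast | Buffer or medium: Restrictive CSMM-D medium | Doses: One dose, 10 µM compound with 0.25% DMSO | Incubation: 48 h exposure, 30 °C | Detection: Culture absorbance at 615 nm | Control set: Amphotericin B at 10 µg/mL as positive control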
TNAP inh hiacc: TNAP (human) inhibition, high acceptor; P05186; purified TNAP, CDP-star luminescence, 1 M DEA; inhibition, % at 20 µM; actives 0.03% (n = 200,000);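 active = over 50% inhibition of tissue-nonspecific alkaline phosphatase at 20 µM in the single-dose screen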;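 note: plate controls were DMSO wells for no effect and EDTA-quenched wells as full inhibition for full effect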
Target sequence (P05186 whole entry, looked up): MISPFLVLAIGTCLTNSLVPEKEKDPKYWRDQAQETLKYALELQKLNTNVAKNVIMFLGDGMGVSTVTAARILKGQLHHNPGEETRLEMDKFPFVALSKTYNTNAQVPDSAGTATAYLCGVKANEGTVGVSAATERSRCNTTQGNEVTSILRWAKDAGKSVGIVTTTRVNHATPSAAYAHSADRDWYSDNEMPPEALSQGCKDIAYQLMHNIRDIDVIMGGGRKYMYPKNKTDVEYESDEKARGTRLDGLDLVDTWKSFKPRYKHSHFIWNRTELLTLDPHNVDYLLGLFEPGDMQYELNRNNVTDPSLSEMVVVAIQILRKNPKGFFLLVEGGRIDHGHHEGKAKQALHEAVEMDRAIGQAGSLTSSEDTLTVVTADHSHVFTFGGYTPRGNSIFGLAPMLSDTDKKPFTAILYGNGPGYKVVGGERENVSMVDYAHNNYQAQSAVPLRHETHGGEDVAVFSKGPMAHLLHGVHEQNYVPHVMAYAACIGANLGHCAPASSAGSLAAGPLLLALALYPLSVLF
TNAP inh no acc: inhibitors of human TNAP without phosphate acceptor. P05186. purified TNAP, CDP-star luminescence, 30 min. inhibition, % at 20 µM. actives 0.26% (n = 200,000);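 active = tissue-nonspecific alkaline phosphatase inhibition above about 50% at 20 µM in the single-dose screen, limit read from the data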;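 note: 0% = DMSO negative control and 100% = EDTA positive control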
Yeast lifespan up: extends the lifespan of yeast; S. cerevisiae growth with nicotinamide, OD615; deaD strain in restrictive glucose medium; AID 775; inhibition of the nicotinamide effect, % at 10 µM; actives 0.68% (n = 130,000);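 active = inhibition above a set limit, placed 3 SD over the median of all compounds, cut at about 26% in these data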;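 note: 0% = nicotinamide-treated wells and 100% = cells grown without nicotinamide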
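Test system – modified budding yeast, DeaD strain · Compound – single dose 10 µM compound, 0.25% DMSO · Times – culture preincubation 4 h, compound exposure 48 h, both 30 °C · Detection – optical density (absorbance) at 615 nm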
RAM inhibit: blocks the yeast RAM network | actives 1.8% (n = 190,000) | inhibition, % at 50 µM | S. cerevisiae dse1pr::URA3 reporter, 5-FOA growth OD615, 2 d; analog-sensitive cbk1-as2 kinase mutant strain;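 active = inhibition above a set limit, 3 SD over mean compound inhibition, cut at about 8.4% in these data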;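 note: 0% = DMSO-only wells with no growth and 100% = 10 µM 1-NA-PP1 full growth; inhibition rescues growth on 5-FOA so higher OD means more RAM inhibition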
TNAP act hiacc: activators of human TNAP at high phosphate acceptor concentration; P05186; purified TNAP, CDP-star luminescence, 1 M DEA, 30 min; hits give high values; 0 = EDTA background, 1 = DMSO-only activity; activation factor at 20 µM; 200,000 tested, under 10 active; AID 1136;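 active = activation factor at least 2 at 20 µM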
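Control set: EDTA negative control, DMSO positive control / Assay system: human TNAP / Quantity: TNAP 1/800 final / Evaluation: TNAP activation factor scaled between EDTA and DMSO control wells / Measured by: luminescent substrate turnover signal / Compound dosing: one dose, 20 µM / Times: 30 min enzyme reaction at room temperature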
* marks the source's active call; other numbers are inactive results; nt = not tested or not shown. An excerpt weighted towards active compounds, which were near 2.8% of everything screened.

SMILES	Yeast growth inh	TNAP inh hiacc	TNAP inh no acc	Yeast lifespan up	RAM inhibit	TNAP act hiacc
O=C(NCc1ccco1)c1cccc2c1C(=O)N(C1CCCCC1)C2	-38	3	-5	0	3	1
O=C(COC(=O)c1cc(-c2cccs2)nc2ccccc12)NCc1ccco1	-97	-1	-1	-13	8	1
CN(C)/C=C(/C(=O)c1ccc(Cl)cc1Cl)S(=O)(=O)c1ccc(Cl)cc1	-49	1	-3	69*	1	1
CCn1c(=O)c2cc(C(=O)NCc3cccs3)sc2c2ccccc21	nt	-8	-11	nt	9.9*	1.1
CCc1cc2ccccc2nc1Cl	nt	-6	-9	nt	3	1.1
Cc1ccc(O)c(-c2cc(C(=O)Nc3ccc(S(=O)(=O)N4CC(C)OC(C)C4)cc3)[nH]n2)c1 (stereo unspecified)	-71	0	-46	-3	8.9*	1
O=C(O)CCCCn1c(SCC(=O)Nc2ccccc2C(F)(F)F)nc2ccsc2c1=O	-59	0	-6	13	8.7*	1
COCCn1c(SCC(=O)Nc2cccc(C(=O)OC)c2)nc2ccccc2c1=O	-42	-4	-6	-9	8.8*	1
O=C(c1cc2n(n1)C(C(F)(F)F)CC(c1ccc(F)cc1)N2)N1CCCC1 (stereo unspecified)	-69	0	13	-8	3	1
Cc1ccc(O)c(-c2cc(C(F)(F)C(F)F)nc(-c3ccccc3)n2)c1	-14	-4	-13	6	9.6*	1
Cc1ccc(-c2noc(CN(C(=O)CCN3C(=O)c4ccccc4C3=O)C(C)C)n2)cc1	-13	-2	-6	-6	0	1
Fc1ccc2[nH]c3c(Cl)ncnc3c2c1	nt	-5	-7	nt	2	1.1
O=C1ON=C(c2ccccc2)/C1=C/c1ccc(-c2ccccc2[N+](=O)[O-])o1	22	1	6	42*	5	1
CCOc1ccc(S(=O)(=O)N2CCCCC2)c2ccccc12	-33	3	0	-14	9.4*	1
O=C(CSc1cn(CCNC(=O)c2cccs2)c2ccccc12)NC1CCCCC1	-21	-1	-18	7	3	1
CCOCCn1c(=NC(=O)c2cc3ccccc3oc2=O)sc2cc(S(N)(=O)=O)ccc21	-10	6	-13	1	8.9*	0.9
COC(=O)/C=C/c1oc2ccccc2c1C	nt	-5	-12	nt	0	1
COc1ccccc1C(C)NCC(=O)NCC(=O)Nc1ccc(F)c(F)c1F (stereo unspecified)	nt	-6	-24	nt	0	1.1
CC(C)C(NC(=O)c1ccc(F)cc1)C(=O)OCC(=O)N1CC(=O)Nc2ccccc21 (stereo unspecified)	-16	-3	4	-4	0	1
O=C1C=CC2C(c3ccc4c(c3)OCO4)CC1N2Cc1ccccc1 (stereo unspecified)	-33	-7	-12	50*	0	1.1
Cc1ccc(CSc2ccc3nnc(-c4cccnc4)n3n2)cc1	-56	2	0	2	2	1
C(=C\c1nc(N2CCCCCC2)c2ccccc2n1)/c1ccccc1	74*	3	-8	-7	-1	1
Cc1onc(-c2ccccc2)c1C(=O)OCC(=O)NCc1ccc(F)cc1	nt	-6	-4	nt	8.5*	1.1
COc1cc(Cl)c(C)cc1NC(=O)c1cccc(OC)c1OC	nt	-6	-5	nt	10*	1.1
O=C(O)c1ccccc1Cc1nc2cc(Cl)ccc2c(=O)[nH]1	nt	1	-3	nt	8.6*	1
C=CCSc1n[nH]c(-c2ccccc2)n1	0	-2	76*	-14	-1	1
COc1cc(NS(=O)(=O)c2ccc(NC(=S)NC(=O)/C=C/c3ccc(OC)c(OC)c3)cc2)ncn1	nt	0	-6	nt	6	1
